Where a chain is given by its changes, count along the chain named.
Experiments:
Settings in all cases: stereoisomer not certain
[1] = molecular target: T1, OR2B3 (Homo sapiens) (UniProt O76000)
T1 sequence (whole entry): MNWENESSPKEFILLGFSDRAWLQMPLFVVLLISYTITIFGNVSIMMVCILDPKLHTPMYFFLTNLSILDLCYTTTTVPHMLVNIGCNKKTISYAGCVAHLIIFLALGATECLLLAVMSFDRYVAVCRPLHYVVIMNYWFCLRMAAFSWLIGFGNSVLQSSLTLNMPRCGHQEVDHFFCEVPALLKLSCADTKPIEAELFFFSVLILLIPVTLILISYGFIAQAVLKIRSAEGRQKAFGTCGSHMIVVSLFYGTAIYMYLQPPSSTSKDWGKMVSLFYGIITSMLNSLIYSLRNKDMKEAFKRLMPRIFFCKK
Summary of the method: (§1)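 Values were gathered from published papers (main text and supplementary material), with extra details requested from the original authors when needed, and checked for typos and inconsistencies. Each receptor–molecule pair is called responsive (active) if the original authors judged the measured signal statistically different from baseline, and non-responsive (inactive) otherwise. Assay methods varied by source, often transient mammalian cell-line luciferase assays. Recorded details include cell line, G-protein, co-transfected protein and tags.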

[2] = molecular target: T2, OR2B6 (Homo sapiens) (UniProt P58173)
T2 sequence (whole entry): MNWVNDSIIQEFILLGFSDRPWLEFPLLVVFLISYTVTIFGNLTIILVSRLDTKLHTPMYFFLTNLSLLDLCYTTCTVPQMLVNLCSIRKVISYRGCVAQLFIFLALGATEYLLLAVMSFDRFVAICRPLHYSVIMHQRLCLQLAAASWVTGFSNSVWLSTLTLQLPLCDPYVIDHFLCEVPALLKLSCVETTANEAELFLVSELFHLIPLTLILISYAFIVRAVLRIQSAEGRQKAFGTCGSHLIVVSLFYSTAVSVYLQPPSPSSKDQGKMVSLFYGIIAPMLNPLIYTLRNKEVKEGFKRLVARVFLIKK
Summary of the method: as §1

[3] = test system: T3, OR2BB
T3 sequence (whole entry): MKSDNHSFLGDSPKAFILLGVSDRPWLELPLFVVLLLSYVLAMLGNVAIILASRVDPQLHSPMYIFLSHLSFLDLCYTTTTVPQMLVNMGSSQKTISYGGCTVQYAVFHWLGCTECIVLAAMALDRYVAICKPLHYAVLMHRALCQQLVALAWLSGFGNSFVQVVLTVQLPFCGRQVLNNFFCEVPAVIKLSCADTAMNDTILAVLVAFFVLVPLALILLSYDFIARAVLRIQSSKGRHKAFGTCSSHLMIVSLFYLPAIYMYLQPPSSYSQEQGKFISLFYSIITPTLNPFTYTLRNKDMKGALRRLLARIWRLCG
Summary of the method: as §1

[4] = test system: T4, OR2BB; remark: listed apart in the source
T4 sequence (whole entry): T3 sequence (whole entry) with D223G
Summary of the method: as §1

[5] = molecular target: T5, OR2C1 (Homo sapiens) (UniProt O95371)
T5 sequence (whole entry): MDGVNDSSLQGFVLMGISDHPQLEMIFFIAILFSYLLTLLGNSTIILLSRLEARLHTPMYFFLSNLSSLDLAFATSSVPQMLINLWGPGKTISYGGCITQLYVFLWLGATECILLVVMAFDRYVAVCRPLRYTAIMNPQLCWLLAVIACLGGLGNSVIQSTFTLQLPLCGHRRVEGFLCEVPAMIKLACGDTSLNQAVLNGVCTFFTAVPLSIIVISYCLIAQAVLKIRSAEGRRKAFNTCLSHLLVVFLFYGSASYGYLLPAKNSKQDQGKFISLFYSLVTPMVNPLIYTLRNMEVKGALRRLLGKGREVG
Summary of the method: as §1

[6] = test system: T6, OR2C1
T6 sequence (whole entry): T5 sequence (whole entry) with C149W
Summary of the method: as §1

[7] = test system: T7, OR2C3
T7 sequence (whole entry): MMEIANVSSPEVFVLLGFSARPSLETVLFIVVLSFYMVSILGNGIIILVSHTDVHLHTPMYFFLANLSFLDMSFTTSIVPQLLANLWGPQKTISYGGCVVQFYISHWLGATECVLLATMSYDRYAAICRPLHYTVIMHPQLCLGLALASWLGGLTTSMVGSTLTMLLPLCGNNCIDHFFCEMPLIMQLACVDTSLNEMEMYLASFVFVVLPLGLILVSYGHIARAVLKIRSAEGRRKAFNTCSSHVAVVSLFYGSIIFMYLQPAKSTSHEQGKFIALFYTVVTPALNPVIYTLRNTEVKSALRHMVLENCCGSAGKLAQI
Summary of the method: as §1

[8] = test system: T8, OR2C3; remark: listed apart in the source
T8 sequence (whole entry): T7 sequence (whole entry) with A20T, V289L
Summary of the method: as §1

[9] = molecular target: T9, OR2D2 (Homo sapiens) (UniProt Q9H210)
T9 sequence (whole entry): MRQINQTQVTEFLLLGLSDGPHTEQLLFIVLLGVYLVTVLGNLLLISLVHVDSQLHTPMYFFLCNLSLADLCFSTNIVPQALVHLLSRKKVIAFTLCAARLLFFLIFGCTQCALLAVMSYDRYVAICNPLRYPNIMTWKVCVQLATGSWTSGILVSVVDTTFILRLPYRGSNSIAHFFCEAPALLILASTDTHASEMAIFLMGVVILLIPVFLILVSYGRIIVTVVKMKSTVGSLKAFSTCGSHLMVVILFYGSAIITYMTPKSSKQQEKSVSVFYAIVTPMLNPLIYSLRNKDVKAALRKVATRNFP
Summary of the method: as §1

[10] = test system: T10, OR2D2 S148P I163T M202T
T10 sequence (whole entry): T9 sequence (whole entry) with S148P, I163T, M202T
Summary of the method: as §1

[11] = molecular target: T11, OR2D3 (Homo sapiens) (UniProt Q8NGH3)
T11 sequence (whole entry): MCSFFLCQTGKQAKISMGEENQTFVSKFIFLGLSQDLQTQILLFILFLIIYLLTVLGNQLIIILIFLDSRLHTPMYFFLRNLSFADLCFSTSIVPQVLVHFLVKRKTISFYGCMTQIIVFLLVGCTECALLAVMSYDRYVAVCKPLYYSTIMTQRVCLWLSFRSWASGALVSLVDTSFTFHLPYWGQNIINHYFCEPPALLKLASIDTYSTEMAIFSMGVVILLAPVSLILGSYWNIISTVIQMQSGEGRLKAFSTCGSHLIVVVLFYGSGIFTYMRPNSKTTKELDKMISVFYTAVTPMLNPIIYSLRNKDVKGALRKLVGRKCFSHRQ
Summary of the method: as §1

[12] = test system: T12, OR2D3 R155W
T12 sequence (whole entry): T11 sequence (whole entry) with R155W
Summary of the method: as §1

[13] = molecular target: T13, OR2C3 (Homo sapiens) (UniProt Q8N628)
T13 sequence (whole entry): T7 sequence (whole entry) with A20T, S68P, V289L
Summary of the method: as §1

[14] = test system: T14, OR2BB; remark: listed apart in the source
T14 sequence (whole entry): T3 sequence (whole entry) with D223G, T293I, D300G
Summary of the method: as §1

[15] = test system: T15, OR2C1; remark: listed apart in the source
T15 sequence (whole entry): T5 sequence (whole entry) with G16S, C149W, C169Y, R229H
Summary of the method: as §1

[16] = test system: OR2BB; remark: listed apart in the source
Summary of the method: as §1
Target sequence in this assay (as listed by the source): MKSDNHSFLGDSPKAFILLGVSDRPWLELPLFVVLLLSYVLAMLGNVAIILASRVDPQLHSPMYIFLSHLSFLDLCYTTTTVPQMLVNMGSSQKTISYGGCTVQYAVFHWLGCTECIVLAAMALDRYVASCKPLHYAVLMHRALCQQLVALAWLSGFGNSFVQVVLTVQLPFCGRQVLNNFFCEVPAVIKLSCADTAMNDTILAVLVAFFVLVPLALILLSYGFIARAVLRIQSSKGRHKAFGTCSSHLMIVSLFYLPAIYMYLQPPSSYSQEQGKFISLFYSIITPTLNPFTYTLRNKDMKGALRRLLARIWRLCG

[17] = test system: OR2C1; remark: listed apart in the source
Summary of the method: as §1
Target sequence in this assay (as listed by the source): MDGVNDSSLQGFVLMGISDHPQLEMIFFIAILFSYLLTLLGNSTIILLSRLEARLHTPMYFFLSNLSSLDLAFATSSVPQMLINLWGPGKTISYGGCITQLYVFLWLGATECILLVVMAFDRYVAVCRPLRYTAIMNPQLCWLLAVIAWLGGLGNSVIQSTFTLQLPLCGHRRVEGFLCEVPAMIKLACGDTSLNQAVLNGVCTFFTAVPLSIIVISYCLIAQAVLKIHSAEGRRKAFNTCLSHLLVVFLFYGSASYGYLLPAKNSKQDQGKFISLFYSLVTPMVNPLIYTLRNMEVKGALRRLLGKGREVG

[18] = test system: OR2C1; remark: listed apart in the source
Summary of the method: as §1
Target sequence in this assay (as listed by the source): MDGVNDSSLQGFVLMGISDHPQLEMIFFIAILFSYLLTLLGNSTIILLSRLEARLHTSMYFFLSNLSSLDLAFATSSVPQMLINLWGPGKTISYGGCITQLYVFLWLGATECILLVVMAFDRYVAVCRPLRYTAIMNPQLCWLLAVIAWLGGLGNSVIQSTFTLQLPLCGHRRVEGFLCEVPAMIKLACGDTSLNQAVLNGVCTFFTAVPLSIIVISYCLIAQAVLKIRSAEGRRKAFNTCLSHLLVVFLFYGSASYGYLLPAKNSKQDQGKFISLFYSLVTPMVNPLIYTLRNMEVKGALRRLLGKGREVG

[19] = test system: OR2C1; remark: listed apart in the source
Summary of the method: as §1
Target sequence in this assay (as listed by the source): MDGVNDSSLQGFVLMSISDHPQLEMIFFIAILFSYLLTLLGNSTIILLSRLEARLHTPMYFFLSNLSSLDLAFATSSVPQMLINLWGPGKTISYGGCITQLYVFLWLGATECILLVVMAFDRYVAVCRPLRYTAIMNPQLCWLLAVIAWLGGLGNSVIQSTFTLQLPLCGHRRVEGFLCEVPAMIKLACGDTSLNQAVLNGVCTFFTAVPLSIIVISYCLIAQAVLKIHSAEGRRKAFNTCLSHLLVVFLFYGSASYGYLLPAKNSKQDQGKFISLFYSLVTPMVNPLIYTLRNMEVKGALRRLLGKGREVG

[20] = test system: OR2C1; remark: listed apart in the source
Summary of the method: as §1
Target sequence in this assay (as listed by the source): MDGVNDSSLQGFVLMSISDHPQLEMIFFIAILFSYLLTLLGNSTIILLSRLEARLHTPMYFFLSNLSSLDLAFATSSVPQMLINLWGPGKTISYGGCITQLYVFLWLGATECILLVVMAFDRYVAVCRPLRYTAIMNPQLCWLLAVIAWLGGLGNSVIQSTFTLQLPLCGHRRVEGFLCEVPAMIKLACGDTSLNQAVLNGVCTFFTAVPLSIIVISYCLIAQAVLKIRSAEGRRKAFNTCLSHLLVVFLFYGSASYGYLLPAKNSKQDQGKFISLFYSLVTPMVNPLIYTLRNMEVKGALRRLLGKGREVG

Measured: odorant receptor agonist call

CC=CC(=O)C1C(C)=CCCC1(C)C (configuration not stated)
inactive: [1]

CCCCC1CCC(=O)O1 (configuration not stated)
inactive: [1]

CC1=C(O)C(=O)OC1C (configuration not stated)
not listed: [13] | [14] | [15] | [16] | [17] | [18] | [19] | [20]
inactive: all other assays above

C=CC(C)(CCC=C(C)C)OC(C)=O (configuration not stated)
inactive: [1]

CC1=C(O)C(=O)C(C)O1 (configuration not stated)
not listed: [13] | [14] | [15] | [16] | [17] | [18] | [19] | [20]
inactive: all other assays above

CCC=C(C)C(O)CCCCC (configuration not stated)
inactive: [1]

COc1ccc(C)cc1
inactive: [1]

CC1=NC(C)C(C)S1 (configuration not stated)
not listed: [13] | [14] | [15] | [16] | [17] | [18] | [19] | [20]
inactive: all other assays above

CCCCCCC=CCCC=O
inactive: [1] | [2] | [3] | [4] | [5] | [6] | [13] | [9] | [10] | [11] | [12]

CC1=CCC2CC1C2(C)C (configuration not stated)
inactive: [1]

Cc1ccc(C(C)C)cc1O
inactive: [1]

CCCCCC1COCCC1OC(C)=O (configuration not stated)
inactive: [1]

CCc1ccc(CC(C)(C)C=O)cc1
inactive: [1]

C=CCOC(=O)COCCC(C)C
inactive: [1]

CC(C)=CCCC(C)CC=O (configuration not stated)
inactive: [1]

CC(C)CCCC(C)(C)O
inactive: [1]

CC1CC(C)(c2ccccc2)CO1 (configuration not stated)
inactive: [1]

CCC(=O)C=CC1C(C)=CCCC1(C)C (configuration not stated)
inactive: [1]

CCCCCC1C(=O)CCC1CC(=O)OC (configuration not stated)
inactive: [1]

Cc1occc(=O)c1OC(=O)C(C)C
inactive: [1]

CC(=O)C=CC1=C(C)CCCC1(C)C
active: [1]

OCc1ccccc1
inactive: [1]

CCCC(C)C(=O)OCC (configuration not stated)
inactive: [1]

COC1CC2CC1C1CC(C=O)CC21 (configuration not stated)
inactive: [1]

CCCCCCCCC(OC(C)=O)OC(C)=O
inactive: [1]

CCOC(=O)CC1(C)OCCO1
inactive: [1]

CC(CC=O)c1ccc(C(C)(C)C)cc1 (configuration not stated)
inactive: [1]

CC(C)(C)C1CCCCC1OCCCCO (configuration not stated)
inactive: [1]

CC(=O)Oc1ccccc1
inactive: [5]

CC1CCCCCCCCCCCCC(=O)C1 (configuration not stated)
inactive: [2] | [5] | [13] | [9] | [11]

CC(=O)c1c(C)c([N+](=O)[O-])c(C(C)(C)C)c([N+](=O)[O-])c1C
inactive: [2] | [5] | [13] | [9] | [11]

O=C1Cc2ccccc2O1
inactive: [5]

CCCCOC(=O)C(C)OC(=O)CCC (configuration not stated)
inactive: [5]

CCCCCC(S)C(C)CO (configuration not stated)
inactive: [1] | [2] | [5] | [13] | [9] | [11]

CC(CO)CS (configuration not stated)
inactive: [1] | [2] | [5] | [13] | [9] | [11]

CCCCCCOC(C)=O
inactive: [5]

CCC(=O)C(=O)CC
inactive: [5]

CCC(S)C(C)CO (configuration not stated)
inactive: [1] | [2] | [5] | [13] | [9] | [11]

CCC1OC(=O)C(O)=C1C (configuration not stated)
not listed: [13] | [14] | [15] | [16] | [17] | [18] | [19] | [20]
inactive: all other assays above

CC12CCC(CC1=O)C2(C)C (configuration not stated)
inactive: [5]

CCCC(S)CCOC(C)=O (configuration not stated)
not listed: [13] | [14] | [15] | [16] | [17] | [18] | [19] | [20]
inactive: all other assays above

CCCCCC(=O)C(C)C(C)=O (configuration not stated)
inactive: [1] | [2] | [5] | [13] | [9] | [11]

c1coc(CSSCc2ccco2)c1
inactive: [6] | [15]
active: [14] | [4]

CC(=O)OCc1ccccc1
inactive: [1] | [5]

c1ccc2ncccc2c1
active: [14] | [4]
inactive: [3] | [16]

CC(C)=CCCC(C)=CCO
inactive: [1] | [5]

CCCCCCCCCO
inactive: [5]

CCCCC(S)C(C)CO (configuration not stated)
inactive: [1] | [2] | [5] | [13] | [9] | [11]

CCCC(C)=O
inactive: [5]

Cc1cnc(C)c(C)n1
not listed: [13] | [14] | [15] | [16] | [17] | [18] | [19] | [20]
inactive: all other assays above

CCCCCCC(=O)[O-].[H+]
inactive: [5]

O=c1ccc2ccccc2o1
inactive: [3] | [16] | [5]
active: [14] | [4]

CCCCOC=O
inactive: [5]

CCCCCCCC(=O)[O-].[H+]
inactive: [5]

CCC1OC(C)=C(O)C1=O (configuration not stated)
not listed: [13] | [14] | [15] | [16] | [17] | [18] | [19] | [20]
inactive: all other assays above

CCCCCCCCCCO
inactive: [5]

C=C(C)C1CCC(C)C(=O)C1 (configuration not stated)
inactive: [5]

CCCCCCCCS
active: [17] | [6] | [18] | [19] | [20] | [15]

O=C([O-])C[SH2+]
inactive: [15]
active: [6]
